In test [1] the target is T1, Adenosine receptor A1 (Rattus norvegicus, UniProt P25099).
T1 sequence (P25099 whole entry): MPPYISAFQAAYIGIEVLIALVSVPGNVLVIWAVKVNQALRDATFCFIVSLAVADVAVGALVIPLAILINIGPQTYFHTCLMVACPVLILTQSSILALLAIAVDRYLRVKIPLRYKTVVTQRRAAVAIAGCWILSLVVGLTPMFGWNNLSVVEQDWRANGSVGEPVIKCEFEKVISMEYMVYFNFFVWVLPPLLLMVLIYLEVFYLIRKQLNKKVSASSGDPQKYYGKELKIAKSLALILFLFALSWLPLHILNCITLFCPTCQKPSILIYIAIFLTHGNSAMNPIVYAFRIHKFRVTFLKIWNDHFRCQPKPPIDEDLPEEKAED
In words: Effective concentration for [35S]GTP-gamma-S, binding to adenosine A1 receptor in rat brain membranes. The class given is functional, cell membranes. In short, it runs like this:
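Stimulation of [35S]GTPγS binding in rat brain membranes (same preparation as binding); nonspecific binding defined with 10 µM unlabeled GTPγS.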

Test [2] deals with T1, Adenosine receptor A1. As to the kind of experiment: Binding affinity against adenosine A1 receptor using [3H]DPCPX in rat cortical membranes in the absence of GTP. The class given is cell membranes. The method, boiled down: (§1)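 Rat cortical membranes, pre-incubated with 2 units/mL ADA at 37 °C before storage; protein by BCA. Nonspecific binding defined with 10 µM R-PIA. Line 1 run without GTP, line 2 with 1 mM GTP. Ki values are means of three independent experiments in duplicate unless otherwise noted.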

Test [3] addresses T1, Adenosine receptor A1. As to the kind of experiment: Binding affinity against adenosine A1 receptor using [3H]DPCPX in rat cortical membranes in the presence of GTP. The class given is cell membranes. The method, boiled down:
as §1

Test [4] addresses T2, Adenosine receptor A1 (Rattus norvegicus) (UniProt P25099).
T2 sequence (whole entry): T1 sequence (P25099 whole entry)
In words: Intrinsic activity for maximum stimulation of [35S]GTP-gamma-S, binding to adenosine A1 receptor in rat brain membranes. The class given is functional, cell membranes. In short, it runs like this:
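Rat brain membranes incubated with the agonist and [35S]GTPγS; nonspecific binding defined with 10 μM unlabelled GTPγS. Read-out is the maximal level of G protein activation by [35S]GTPγS binding, given ± SEM, with EC50 derived from the stimulation curves; n = 3-9.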
(GTPγS is a poorly hydrolysed GTP analogue; its binding reports G protein activation.)

Another test deals with Adenosine receptor A2a (Rattus norvegicus, UniProt P30543). As to the kind of experiment: Binding affinity against Adenosine A2A receptor using [3H]-CGS- 21680 as the radioligand in rat striatal membranes. The class given is cell membranes, Striatum, Membrane.
Chain of Adenosine receptor A2a (P30543 whole entry): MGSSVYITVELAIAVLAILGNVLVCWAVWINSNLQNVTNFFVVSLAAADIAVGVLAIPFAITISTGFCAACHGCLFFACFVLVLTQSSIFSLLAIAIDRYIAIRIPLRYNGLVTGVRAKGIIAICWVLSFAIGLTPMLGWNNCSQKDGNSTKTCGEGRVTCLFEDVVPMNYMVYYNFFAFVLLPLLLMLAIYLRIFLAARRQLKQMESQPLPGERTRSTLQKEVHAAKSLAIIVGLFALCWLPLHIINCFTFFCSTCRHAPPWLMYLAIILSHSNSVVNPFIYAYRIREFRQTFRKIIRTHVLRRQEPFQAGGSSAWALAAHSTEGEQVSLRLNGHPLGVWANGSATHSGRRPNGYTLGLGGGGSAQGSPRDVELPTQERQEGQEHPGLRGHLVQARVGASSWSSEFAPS

At Adenosine receptor A1 [1], `CSC[C@H]1O[C@@H](n2cnc3c(NC4CCCC4)ncnc32)[C@H](O)[C@@H]1O` had an EC50 of 0.099 µM. The Ki was found to be 0.059 µM at Adenosine receptor A1 [2], 0.199 µM at Adenosine receptor A1 [3] and 13.5 µM on Adenosine receptor A2a. In test [4], this molecule displayed an Activity of 40.2%.
`O[C@@H]1[C@H](O)[C@@H](CCl)O[C@H]1n1cnc2c(NC3CCCC3)ncnc21` showed an EC50 on Adenosine receptor A1 [1] of 0.026 µM. In addition, the results for the Ki at Adenosine receptor A1 [2], at Adenosine receptor A1 [3] and on Adenosine receptor A2a were 0.0095 µM, 0.0615 µM and 8.75 µM, respectively. Moreover, the Activity in test [4] was 88%.
For `CCNC[C@H]1O[C@@H](n2cnc3c(NC4CCCC4)ncnc32)[C@H](O)[C@@H]1O`, the inhibition constant (Ki) stood at 2.41 µM on Adenosine receptor A1 [2], 8.56 µM at Adenosine receptor A1 [3] and 42.5 µM on Adenosine receptor A2a.
In the case of `CCSC[C@H]1O[C@@H](n2cnc3c(NC4CCCC4)ncnc32)[C@H](O)[C@@H]1O`, at Adenosine receptor A1 [1], it took 0.127 µM to reach a half-maximal effect (EC50). For the same molecule, the Ki on Adenosine receptor A1 [2] was 0.045 µM; at Adenosine receptor A1 [3], 0.13 µM; on Adenosine receptor A2a it was 19 µM. In addition, the Activity in test [4] amounted to 65.6%.
Take `CC(C)CSC[C@H]1O[C@@H](n2cnc3c(NC4CCCC4)ncnc32)[C@H](O)[C@@H]1O`: the EC50 on Adenosine receptor A1 [1] is 0.189 µM. In addition, the Ki at Adenosine receptor A1 [2] was determined as 0.041 µM; at Adenosine receptor A1 [3], 0.149 µM; on Adenosine receptor A2a it was 10.3 µM. This molecule also displayed an Activity in test [4] of 85.3%.
`OC[C@H]1O[C@@H](n2cnc3c(NC4CCCC4)ncnc32)[C@H](O)[C@@H]1O`: in test [4], the Activity worked out at 100%.
As to `CNC[C@H]1O[C@@H](n2cnc3c(NC4CCCC4)ncnc32)[C@H](O)[C@@H]1O`, the EC50 on Adenosine receptor A1 [1] amounted to 1.33 µM. For the same molecule, the Ki on Adenosine receptor A1 [2] was 0.44 µM; at Adenosine receptor A1 [3] it was 2.6 µM; at Adenosine receptor A2a it was 45.5 µM. In test [4], the Activity is 96.4%.
Regarding `C[Se]C[C@H]1O[C@@H](n2cnc3c(NC4CCCC4)ncnc32)[C@H](O)[C@@H]1O`, the EC50 on Adenosine receptor A1 [1] came out at 0.225 µM. Also, the inhibition constant (Ki) at Adenosine receptor A1 [2] came out at 0.076 µM; on Adenosine receptor A1 [3] it was 0.166 µM; at Adenosine receptor A2a, 11.3 µM. The Activity in test [4] is 50.3%.
At Adenosine receptor A1 [1], `CCCSC[C@H]1O[C@@H](n2cnc3c(NC4CCCC4)ncnc32)[C@H](O)[C@@H]1O` had a 50% effective concentration (EC50) of 0.384 µM. For the same molecule, the results for the Ki on Adenosine receptor A1 [2], at Adenosine receptor A1 [3] and at Adenosine receptor A2a were 0.076 µM, 0.222 µM and 18.8 µM, respectively. For the same molecule, the Activity in test [4] was 84.1%.
`CCCNC[C@H]1O[C@@H](n2cnc3c(NC4CCCC4)ncnc32)[C@H](O)[C@@H]1O` had an EC50 at Adenosine receptor A1 [1] of 13.9 µM. The Ki came out at 4.64 µM at Adenosine receptor A1 [2], 14.3 µM at Adenosine receptor A1 [3] and 14.5 µM on Adenosine receptor A2a. Further, the Activity in test [4] was determined as 73%.

The EC50 is the concentration needed to bring the measured effect to its halfway point. A higher EC50 goes with lower potency in that assay. The term Ki denotes the equilibrium dissociation constant of an inhibitor or competing ligand from its target.
